Experimental data: ChEMBL document CHEMBL1126878, “4,5-Dihydro-1-phenyl-1H-2,4-benzodiazepines: novel antiarrhythmic agents” (J Med Chem, 1993)

Experiments:
[1] = test system: Felis catus; test: Effective refractory period (ERP) after iv administration to anesthetized, acutely infarcted cats at 0.03 mg/kg; assay type: functional
Summary of the method: (§1)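 Anesthetized cats given a slow iv bolus, with single-stage LAD occlusion 10 min later. Stimulating current raised until fibrillation; three baseline sequences about 15 min apart. Pacing repeated every 15 min for 2 h after occlusion, then every 30 min, for 5 h in total. Values are the mean maximum change over 5 h in VFT (mamps) or ERP (ms); cardioversion at 14–50 J.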

[2] = test system: Felis catus; test: Ventricular fribrillation threshold (VFT) after iv administration to anesthetized, acutely infarcted cats at 0.03 mg/kg; assay type: functional, Heart; summary of the method: as §1
[3] = test system: Canis familiaris; test: Minimal effective dose that resulted in significant reduction in PVC frequency in conscious dogs by po administration after 24 hours of coronary artery ligation; assay type: functional; details: Canis lupus familiaris, read-out: MED
Summary of the method: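 Dogs (8.0–19.1 kg) underwent LAD occlusion under halothane anesthesia with Holter electrodes. 24 h after occlusion, animals with PVCs exceeding 50% of heart rate were dosed orally by gavage with agent in water (n = 4 per group). Holter recorded 1 h before and 12–24 h after dosing.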

[4] = test system: Cavia porcellus; test: Minimal effective dose that resulted in significant delay in the onset of arrhythmias in guinea pig with iv administration of aconitine hydrochloride; assay type: functional; details: read-out: MED
Summary of the method: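 Guinea pigs (n = 6 per dose, parallel groups) received agent or saline iv (1 mL/kg) 10 min before a lethal aconitine hydrochloride challenge (34 μg/kg iv). Times to first PVC, sustained VT and VF (>15 s) were recorded and compared with concurrent controls by one-way ANOVA. MED taken from an ascending semilogarithmic dose escalation as the dose giving significant delay in arrhythmia onset.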

[5] = test system: Felis catus; test: Ventricular fribrillation threshold (VFT) after iv administration to anesthetized, acutely infarcted cats at 1 mg/kg; assay type: functional, Heart; summary of the method: as §1
[6] = molecular target: Sodium channel protein type 5 subunit alpha (cardiac sodium channel) (Rattus norvegicus, UniProt P15389); test: in vitro; details: sodium channel from cardiac myocytes, probe [3H]batrachotoxin ([3H]BTX)
[7] = test system: Cavia porcellus; test: In vivo index of cardiac contractility using paced guinea pig model; assay type: functional
Summary of the method: (§2)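 Guinea pig paced in vivo model. Hemodynamics recorded in normal sinus rhythm; ERP measured during brief pacing at baseline and 10 min after dosing. Bolus of 1 mL/kg via left ventricular catheter for doses <10 mg/kg; higher doses infused over 1 min. Cumulative dosing every 15 min up to the maximally tolerated dose (dP/dt reduced >50%). ED20 (ERP +20 ms) and dP/dt20 (20% drop in LV pressure-rise rate) derived by linear regression of individual dose-response curves.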

[8] = test system: Cavia porcellus; test: Effective dose in vivo for cardiac refractoriness (ERP) using paced guinea pig model; assay type: functional; summary of the method: as §2
[9] = test system: Felis catus; test: Effective refractory period (ERP) after iv administration to anesthetized, acutely infarcted cats at 1 mg/kg; assay type: functional; summary of the method: as §1
[10] = test system: Felis catus; test: Effective refractory period (ERP) after iv administration to anesthetized, acutely infarcted cats at 0.3 mg/kg; assay type: functional; summary of the method: as §1
[11] = test system: Felis catus; test: Ventricular fribrillation threshold (VFT) after iv administration to anesthetized, acutely infarcted cats at 0.3 mg/kg; assay type: functional, Heart; summary of the method: as §1
[12] = test system: Felis catus; test: Effective refractory period (ERP) after iv administration to anesthetized, acutely infarcted cats at x mg/kg; assay type: functional; summary of the method: as §1
[13] = test system: Felis catus; test: Ventricular fribrillation threshold (VFT) after iv administration to anesthetized, acutely infarcted cats at 5 mg/kg; assay type: functional, Heart
Summary of the method: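 Anesthetized cats received a slow iv bolus of test agent, followed 10 min later by single-stage LAD occlusion. Before dosing, VFT was measured three times about 15 min apart as baseline, raising the stimulating current until fibrillation was induced. After occlusion, pacing was repeated every 15 min for 2 h, then every 30 min, to 5 h. The value is the mean maximum VFT change (mamps) over 5 h.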

[14] = test system: Felis catus; test: Ventricular fribrillation threshold (VFT) after iv administration to anesthetized, acutely infarcted cats at 3 mg/kg; assay type: functional, Heart; summary of the method: as §1
[15] = test system: Felis catus; test: Effective refractory period (ERP) after iv administration to anesthetized, acutely infarcted cats at 3 mg/kg; assay type: functional; summary of the method: as §1

Chain of Sodium channel protein type 5 subunit alpha (cardiac sodium channel) (P15389 whole entry): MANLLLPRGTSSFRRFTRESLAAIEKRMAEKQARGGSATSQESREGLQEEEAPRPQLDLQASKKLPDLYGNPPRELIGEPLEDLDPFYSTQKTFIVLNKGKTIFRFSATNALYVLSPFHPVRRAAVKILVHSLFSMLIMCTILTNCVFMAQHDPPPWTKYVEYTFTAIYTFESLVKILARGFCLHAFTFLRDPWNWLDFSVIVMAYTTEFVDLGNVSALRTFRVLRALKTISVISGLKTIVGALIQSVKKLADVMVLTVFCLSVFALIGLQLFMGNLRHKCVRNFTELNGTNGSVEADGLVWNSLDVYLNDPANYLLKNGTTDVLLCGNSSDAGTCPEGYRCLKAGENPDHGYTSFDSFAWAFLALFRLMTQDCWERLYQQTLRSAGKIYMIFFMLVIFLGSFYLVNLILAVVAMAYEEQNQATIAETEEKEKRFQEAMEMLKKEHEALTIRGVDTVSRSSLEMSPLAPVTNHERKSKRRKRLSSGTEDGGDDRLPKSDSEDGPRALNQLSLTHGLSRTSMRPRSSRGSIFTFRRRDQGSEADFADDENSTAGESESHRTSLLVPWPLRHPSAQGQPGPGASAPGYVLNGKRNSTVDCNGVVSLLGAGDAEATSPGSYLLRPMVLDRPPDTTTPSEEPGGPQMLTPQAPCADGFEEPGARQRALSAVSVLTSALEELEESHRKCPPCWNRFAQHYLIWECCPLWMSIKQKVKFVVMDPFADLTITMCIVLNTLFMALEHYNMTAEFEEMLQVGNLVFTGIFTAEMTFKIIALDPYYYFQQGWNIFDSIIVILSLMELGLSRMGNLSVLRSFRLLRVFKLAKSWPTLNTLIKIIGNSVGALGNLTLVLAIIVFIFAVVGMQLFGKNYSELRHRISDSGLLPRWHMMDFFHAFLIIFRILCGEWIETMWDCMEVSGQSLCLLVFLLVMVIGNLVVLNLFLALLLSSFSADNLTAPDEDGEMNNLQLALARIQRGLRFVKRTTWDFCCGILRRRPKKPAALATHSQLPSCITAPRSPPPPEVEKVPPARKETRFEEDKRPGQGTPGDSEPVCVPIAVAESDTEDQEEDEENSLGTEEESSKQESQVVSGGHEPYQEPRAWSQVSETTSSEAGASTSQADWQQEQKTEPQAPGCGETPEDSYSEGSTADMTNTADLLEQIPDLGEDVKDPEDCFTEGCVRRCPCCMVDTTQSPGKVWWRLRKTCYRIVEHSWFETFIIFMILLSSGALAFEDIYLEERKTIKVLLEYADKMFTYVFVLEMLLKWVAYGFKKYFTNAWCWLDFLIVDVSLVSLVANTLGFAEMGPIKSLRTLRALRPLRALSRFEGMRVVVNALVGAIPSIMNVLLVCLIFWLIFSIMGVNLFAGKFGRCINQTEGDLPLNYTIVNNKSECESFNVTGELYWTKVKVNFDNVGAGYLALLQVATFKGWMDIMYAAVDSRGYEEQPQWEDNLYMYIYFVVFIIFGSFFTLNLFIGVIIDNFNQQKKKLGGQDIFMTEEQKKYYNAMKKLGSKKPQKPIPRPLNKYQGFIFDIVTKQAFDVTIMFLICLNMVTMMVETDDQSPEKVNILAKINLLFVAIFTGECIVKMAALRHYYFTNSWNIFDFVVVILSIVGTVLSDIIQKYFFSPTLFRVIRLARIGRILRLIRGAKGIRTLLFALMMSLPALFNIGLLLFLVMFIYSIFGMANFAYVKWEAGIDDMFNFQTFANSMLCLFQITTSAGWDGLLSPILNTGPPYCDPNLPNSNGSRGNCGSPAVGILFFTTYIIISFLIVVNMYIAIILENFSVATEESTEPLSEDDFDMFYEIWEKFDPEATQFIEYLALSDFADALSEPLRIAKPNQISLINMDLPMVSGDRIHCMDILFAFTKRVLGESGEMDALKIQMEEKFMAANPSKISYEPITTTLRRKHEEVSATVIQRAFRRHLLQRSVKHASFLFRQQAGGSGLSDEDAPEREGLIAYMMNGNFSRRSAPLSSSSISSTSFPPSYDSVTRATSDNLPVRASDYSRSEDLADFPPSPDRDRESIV

| Compound | ERP [1] | VFT [2] | minimal effective dose [3] | minimal effective dose [4] | VFT [5] | inhibition at 10 µM [6] | dP/dt20 [7] | ED20 [8] | ERP [9] | ERP [10] | VFT [11] | ERP [12] | VFT [13] | VFT [14] | ERP [15] |
| --- | --- | --- | --- | --- | --- | --- | --- | --- | --- | --- | --- | --- | --- | --- | --- |
| CN(CCOc1ccc(NS(C)(=O)=O)cc1)CCc1ccc(NS(C)(=O)=O)cc1 [DOFETILIDE] | 85 ms | 43 mA | – | – | – | – | – | – | – | – | – | – | – | – | – |
| CCC1=NC(c2ccccc2)c2ccccc2CN1C.Cl (centres undefined) | – | – | 10 mg/kg | 3 mg/kg | 84 mA | 50% | 0.8 mg/kg | 0.6 mg/kg | 13 ms | – | – | – | – | – | – |
| CN1Cc2ccccc2[C@H](c2ccccc2)N=C1CCc1ccccc1.Cl | – | – | 10 mg/kg | 0.1 mg/kg | 82 mA | – | 0.02 mg/kg | 0.02 mg/kg | 21 ms | – | – | – | – | – | – |
| CCC1=N[C@H](c2ccccc2)c2ccccc2CN1C.Cl | – | – | 10 mg/kg | 3 mg/kg | – | 42% | 0.3 mg/kg | 0.3 mg/kg | – | 16 ms | 63 mA | – | – | – | – |
| CCOC(=O)C1(c2ccccc2)N=C(CC)N(C)Cc2ccccc21.O=C(O)/C=C/C(=O)O (centres undefined) | – | – | 3 mg/kg | < 3 mg/kg | – | 56% | 0.1 mg/kg | 0.4 mg/kg | – | – | 84 mA | 47 ms | – | – | – |
| CC(C)N(CCC(C(N)=O)(c1ccccc1)c1ccccn1)C(C)C (centres undefined) [DISOPYRAMIDE] | – | – | 40 mg/kg | 1 mg/kg | – | 17% | 0.03 mg/kg | 0.2 mg/kg | – | – | – | 26 ms | 73 mA | – | – |
| CCC1=NC(C)(c2ccccc2)c2ccccc2CN1C.O=C(O)/C=C/C(=O)O (centres undefined) | – | – | 10 mg/kg | < 3 mg/kg | – | 60% | 1.2 mg/kg | 0.7 mg/kg | – | – | – | 78 ms | – | 81 mA | – |
| O=C(NCC1CCCCN1)c1cc(OCC(F)(F)F)ccc1OCC(F)(F)F (centres undefined) [FLECAINIDE] | – | – | 10 mg/kg | 3 mg/kg | – | 74% | 1.8 mg/kg | 12.8 mg/kg | – | – | – | – | – | 30 mA | 5 ms |
| CN1Cc2ccccc2C(c2ccccc2)N=C1CCc1ccc(Cl)cc1.O=C(O)/C=C/C(=O)O (centres undefined) | – | – | 3 mg/kg | 3 mg/kg | 93 mA | 97% | 0.85 mg/kg | 0.1 mg/kg | – | – | – | 45 ms | – | – | – |
| CN1Cc2ccccc2C(c2ccccc2)N=C1CCc1ccccc1.Cl (centres undefined) | – | – | 3 mg/kg | < 3 mg/kg | 95 mA | – | 0.02 mg/kg | 0.04 mg/kg | 61 ms | – | – | – | – | – | – |
| CN1Cc2ccccc2[C@@H](c2ccccc2)N=C1CCc1ccccc1.Cl | – | – | 3 mg/kg | 0.1 mg/kg | – | – | 0.03 mg/kg | 0.03 mg/kg | – | – | 37 mA | 13 ms | – | – | – |
| CCC1=N[C@@H](c2ccccc2)c2ccccc2CN1C.Cl | – | – | > 10 mg/kg | 3 mg/kg | – | 45% | 0.09 mg/kg | 7.1 mg/kg | – | – | – | – | – | – | – |
| C=C[C@H]1CN2CC[C@H]1C[C@@H]2[C@@H](O)c1ccnc2ccc(OC)cc12 [QUINIDINE] | – | – | 30 mg/kg | 1 mg/kg | – | 68% | 2.5 mg/kg | 7.2 mg/kg | – | – | – | – | – | – | – |
| CN1Cc2ccccc2C(C)(c2ccccc2)N=C1CC(O)c1ccccc1 (centres undefined) | – | – | 10 mg/kg | < 3 mg/kg | – | 92% | 0.1 mg/kg | 0.1 mg/kg | – | – | – | – | – | – | – |
